We go through 1 compound from ChEMBL document CHEMBL1275600, “Prophylactic activity of intramuscular peramivir in mice infected with a recombinant influenza A/WSN/33 (H1N1) virus containing the H274Y neuraminidase mutation” (Antimicrob Agents Chemother, 2010).

Calls of active or inactive are those of the source. No cut-off for these calls is given here.

In data set [1] the test system is Influenza A virus. In words: Antiviral activity against oseltamivir-resistant Influenza A/WSN/33 (H1N1) virus expressing neuraminidase H274Y mutant gene infected in BALB/c mouse assessed as log reduction in lung viral titer at 45 mg/kg, im administered as single dose and measured after 4 days. Format: functional, A/WSN/1933(H1N1). The note with it: route intramuscular. The method, boiled down: (§1)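 Male BALB/c mice received IM drug at 50 mg/ml in pH 3.0 buffered saline, starting 1 h before intranasal infection with 8 × 10^3 PFU of recombinant virus. Subgroups of 4 were sacrificed on day 4. Lungs were homogenized in 2 ml PBS with antibiotics and spun at 600 × g for 10 min. Supernatants were plaque-titrated on MDBK cells in triplicate. Comparison to untreated infected mice used a two-tailed unpaired t test.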

The subject of data set [2] is Influenza A virus. Description: Antiviral activity against oseltamivir-resistant Influenza A/WSN/33 (H1N1) virus expressing neuraminidase H274Y mutant gene infected in BALB/c mouse assessed as survival of mouse at 90 mg/kg, im administered as single dose. In kind it is functional, organism-based. Further details: dose 90 mg/kg. The settings on record: A/WSN/1933(H1N1). Summed up: (§2)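 Male BALB/c mice, 6–8 weeks old and 20–25 g, were randomized by weight, 4 per cage, in groups of 12. Drug at 50 mg/ml in saline buffered to pH 3.0 was given by IM hip injection, first dose 1 h before challenge. Mice were infected intranasally under isoflurane with 8 × 10^3 PFU of cell-grown recombinant virus in 30 μl PBS. Mortality was recorded daily for 14 days.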

Data set [3] relates to Mus musculus. Description: Toxicity against oseltamivir-resistant Influenza A/WSN/33 (H1N1) virus expressing neuraminidase H274Y mutant gene infected BALB/c mouse assessed as weight loss at 45 mg/kg, im administered as single dose and measured after 6 days. In kind it is organism-based. Further details: dose 45 mg/kg, route intramuscular. The settings on record: in vivo, 144 h. The method, boiled down: (§3)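 Male BALB/c mice, groups of 12, received IM drug at 50 mg/ml in pH 3.0 buffered saline, starting 1 h before intranasal infection with 8 × 10^3 PFU of recombinant virus. Body weight was monitored daily for 14 days. Mean weight loss was compared across regimens by one-way ANOVA, with uninfected PBS-treated mice as reference.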

Data set [4] has as its system Influenza A virus. In words: Antiviral activity against oseltamivir-resistant Influenza A/WSN/33 (H1N1) virus expressing neuraminidase H274Y mutant gene infected in BALB/c mouse assessed as survival of mouse at 45 mg/kg, im once daily for 5 days. Format: functional, organism-based. The arrangement: dose 45 mg/kg. The note with it: A/WSN/1933(H1N1). The method, boiled down: as §2

The subject of data set [5] is Influenza A virus. In words: Antiviral activity against oseltamivir-resistant Influenza A/WSN/33 (H1N1) virus expressing neuraminidase H274Y mutant gene infected in BALB/c mouse assessed as log reduction in lung viral titer at 45 mg/kg, im once daily for 5 days. Format: functional, A/WSN/1933(H1N1). The settings on record: route intramuscular. The method, boiled down: as §1

The test system of data set [6] is Influenza A virus. Description: Antiviral activity against oseltamivir-resistant Influenza A/WSN/33 (H1N1) virus expressing neuraminidase H274Y mutant gene infected in BALB/c mouse assessed as survival of mouse at 45 mg/kg, im administered as single dose. The arrangement: dose 45 mg/kg. In kind it is functional, organism-based. The note with it: A/WSN/1933(H1N1). The method, boiled down:
as §2

Data set [7] has as its system Mus musculus. Description: Toxicity against oseltamivir-resistant Influenza A/WSN/33 (H1N1) virus expressing neuraminidase H274Y mutant gene infected BALB/c mouse assessed as weight loss at 45 mg/kg, im once daily for 5 days measured after 14 days. Further details: dose 45 mg/kg, route intramuscular. The note with it: in vivo, 336 h. In kind it is organism-based. Summed up:
as §3

The subject of data set [8] is Mus musculus. Description: Toxicity against oseltamivir-resistant Influenza A/WSN/33 (H1N1) virus expressing neuraminidase H274Y mutant gene infected BALB/c mouse assessed as weight loss at 90 mg/kg, im administered as single dose and measured after 14 days. The arrangement: dose 90 mg/kg, route intramuscular. In kind it is organism-based. The note with it: in vivo, 336 h. The method, boiled down:
as §3

Data set [9] concerns Influenza A virus. In words: Antiviral activity against oseltamivir-resistant Influenza A/WSN/33 (H1N1) virus expressing neuraminidase H274Y mutant gene infected in BALB/c mouse assessed as log reduction in lung viral titer at 90 mg/kg, im administered as single dose and measured after 4 days. In kind it is functional, A/WSN/1933(H1N1). The note with it: route intramuscular. The method, boiled down: as §1

Take `CCC(CC)[C@H](NC(C)=O)[C@@H]1[C@H](O)[C@@H](C(=O)O)C[C@H]1NC(=N)N` [PERAMIVIR ANHYDROUS]: the FC in [1], in data set [5] and in data set [9] was 1.5 throughout. Further, the outcome in data set [2], in data set [4] and in data set [6] was inactive. The values for the Activity result in data set [3], in data set [7] and in [8] were “Toxic”, “Non-toxic” and “Non-toxic”, respectively.
